The source of these data is ChEMBL document CHEMBL1255440, “An antimicrobial peptide that targets DNA repair intermediates in vitro inhibits Salmonella growth within murine macrophages” (Antimicrob Agents Chemother, 2010).

Series [1] deals with Salmonella typhimurium. Briefly: Antibacterial activity against 1 MOI Salmonella enterica subsp. enterica serovar Typhimurium infected in mouse peritoneal macrophages assessed as reduction in bacterial growth at 150 uM after 24 hrs relative to DMEM control. The format is functional. Set-up: scale not given: the % may be the effect or the level left. An outline of the steps: (§1)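 J774A.1 cells or thioglycolate-elicited BALB/c peritoneal macrophages seeded at 200,000/well, overnight 37°C 5% CO2; infected with GFP strain SDT1416, 1 h invasion, washed, 1 h in DMEM with 15 μg/ml gentamicin. Then fresh DMEM plus 15 μg/ml gentamicin with or without peptide (DMSO vehicle) for 24 h at 37°C; macrophages lysed with 1% Triton X-100, plated on LB agar for CFU.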

In series [2] the test system is Salmonella typhimurium. As to the kind of experiment: Antibacterial activity against 10 MOI Salmonella enterica subsp. enterica serovar Typhimurium G785 transfected with SOS-inducible beta-galactosidase reporter infected in mouse J774A1 cells assessed as SOS induction at 150 uM after 4 hrs postinfection. The format is functional, J774.A1. An outline of the steps: (§2)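 J774A.1 cells infected at MOI 10 with sulA promoter-lacZ reporter strain G785 using the gentamicin-protection protocol, treated with peptide (DMSO vehicle controls) plus 15 μg/ml gentamicin for 4 or 24 h. Released bacteria were plated for colony counts in parallel, and were incubated with 33 μM C12FDG (with 0.2 mM EDTA) in LB for 2 h at 37°C. Flow cytometry gave % fluorescein-positive among LPS-antibody-positive particles; Wilcoxon exact test.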

The test system of series [3] is Salmonella typhimurium. Briefly: Antibacterial activity against 10 MOI Salmonella enterica subsp. enterica serovar Typhimurium G785 transfected with SOS-inducible beta-galactosidase reporter infected in mouse J774A1 cells assessed as bacterial number at 150 uM after 24 hrs postinfection. Type of series: functional, J774.A1. Summed up: as §2
Series [4] concerns J774.A1. Briefly: Cytotoxicity against mouse J774A1 cells assessed as metabolic activity at 50 uM after 24 hrs by MTT assay. The format is ADME, cell-based. The note with it: j774.a1, 24 h. Summed up:
(§3)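 Cells seeded at 40,000/well in 96-well plates, overnight 37°C 5% CO2, then treated 24 h in fresh DMEM. MTT (4 mg/ml stock in PBS) added for up to 3 h. Formazan solubilized overnight at 37°C in SDS/dimethylformamide/acid lysis buffer, OD read at 575 nm. Paired t tests.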
Background: Tetrazolium assays rely on reduction of a dye to a coloured formazan, in cell work by metabolically active cells.

The nature of series [5]: Cytotoxicity against mouse peritoneal macrophages assessed as metabolic activity upto 100 uM after 24 hrs by MTT assay. Type of series: ADME, cell-based. As to conditions: peritoneal macrophage cell; call rule not given here. Summed up: as §3
Series [6] relates to J774.A1. Briefly: Cytotoxicity against mouse J774A1 cells assessed as dead cells at 50 uM by propidium iodide assay. Type of series: cell-based. As to conditions: j774.a1, 50 µM. An outline of the steps: (§4)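 Cells seeded at 300,000/well and allowed to adhere, then given fresh DMEM with or without peptide for 24 h. Cells trypsinized, stained with a mammalian Live/Dead viability/cytotoxicity kit and analyzed by flow cytometry. Wilcoxon exact test.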

A short description of series [7]: Cytotoxicity against mouse peritoneal macrophages assessed as live cells at 100 uM by calcein AM assay. The format is cell-based, Peritoneal macrophage cell. The note with it: read-out: Activity. An outline of the steps: as §4
Series [8] deals with J774.A1. Briefly: Drug uptake in mouse J774A1 cells assessed as total peptide concentration at 100 uM after 5 hrs at 37 degC by HPLC analysis. The format is ADME, cell-based. The note with it: j774.a1, 5 h. An outline of the steps: (§5)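 J774A.1 cells were incubated with unlabeled peptide for 5 or 24 h at 37°C or 4°C, washed in ice-cold PBS and lysed with NP-40 buffer. Lysates were run on reverse-phase HPLC with an acetonitrile/0.1% TFA gradient and A280 fractions. Monomer (~17.5 min) and dimer (~17.75 min) peak areas were compared against a standard curve. Intracellular mM was calculated using 300,000 cells and 1 pl/cell, with concentration expressed as monomer mass.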

The nature of series [9]: Drug uptake in mouse peritoneal macrophages assessed as dimer to monomer peptide ratio at 50 uM after 24 hrs at 37 degC by HPLC analysis. The format is ADME, cell-based. The note with it: peritoneal macrophage cell. Summed up: (§6)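 Macrophages were elicited in 8–12-week-old female BALB/c mice with 4% thioglycolate i.p. and harvested by lavage 4 days later. Cells were seeded at 300,000 per well for 24 h, then given unlabeled peptide in DMEM for 24 h at 37°C. Lysates were run on reverse-phase HPLC at A280. Monomer (17.5 min) and dimer (17.75 min) peak areas were compared with a standard curve. Concentration assumed 1 pl per cell; values are means of three determinations.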

The nature of series [10]: Drug uptake in mouse peritoneal macrophages assessed as total peptide concentration at 150 uM after 24 hrs at 37 degC by HPLC analysis. Type of series: ADME, cell-based. The note with it: peritoneal macrophage cell. Summed up: as §6
Series [11] in a line: Drug uptake in mouse peritoneal macrophages assessed as total peptide concentration at 100 uM after 24 hrs at 37 degC by HPLC analysis. The format is ADME, cell-based. As to conditions: peritoneal macrophage cell. Summed up:
as §6

Series [12] is described as follows: Drug uptake in mouse peritoneal macrophages assessed as total peptide concentration at 50 uM after 24 hrs at 37 degC by HPLC analysis. The format is ADME, cell-based. The note with it: peritoneal macrophage cell. Summed up: as §6
The test system of series [13] is J774.A1. Briefly: Drug uptake in mouse J774A1 cells assessed as dimer to monomer peptide ratio at 50 uM after 24 hrs at 37 degC by HPLC analysis. As to conditions: j774.a1, 24 h. The format is ADME, cell-based. An outline of the steps:
as §5

Series [14] relates to J774.A1. Briefly: Drug uptake in mouse J774A1 cells at 0.5 uM after 5 mins by confocal laser microscopy. The format is ADME, cell-based. As to conditions: j774.a1, 5 min. Summed up:
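Cells were seeded at 200,000 per chamber-slide well and left to adhere overnight at 37°C. They were then exposed in DMEM to peptide carrying an N-terminal rhodamine label, at 37°C or, where stated, 4°C. Cells were washed three times in PBS, fixed in 4% paraformaldehyde for 30 min, and mounted in antifade. Optical slices near the cell centre were imaged by confocal laser microscopy.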

For series [15], the system named is J774.A1. Briefly: Drug uptake in mouse J774A1 cells assessed as total peptide concentration at 150 uM after 5 hrs at 37 degC by HPLC analysis. Type of series: ADME, cell-based. As to conditions: j774.a1, 5 h. Summed up:
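J774A.1 cells were seeded at 300,000 per well and allowed to adhere for 24 h at 37°C in 5% CO2. Medium was replaced with DMEM containing unlabeled peptide, and cells were held at 37°C or 4°C. After three washes in ice-cold PBS, cells were lysed in NP-40 buffer and debris spun out. Reverse-phase HPLC was read at 280 nm. Peaks at 17.5 and 17.75 min were integrated against a standard curve. Intracellular mM was calculated from 300,000 cells at 1 pl each, using monomer mass.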

Series [16] relates to J774.A1. As to the kind of experiment: Drug uptake in mouse J774A1 cells assessed as dimer to monomer peptide ratio at 150 uM after 5 hrs at 37 degC by HPLC analysis. The note with it: j774.a1, 5 h. Type of series: ADME, cell-based. Summed up:
as §5

In series [17] the test system is J774.A1. As to the kind of experiment: Drug uptake in mouse J774A1 cells assessed as dimer to monomer peptide ratio at 50 uM after 5 hrs at 4 degC by HPLC analysis. The format is ADME, cell-based. The note with it: j774.a1, 5 h. Summed up: as §5
The subject of series [18] is Salmonella typhimurium. As to the kind of experiment: Antibacterial activity against 1 MOI Salmonella enterica subsp. enterica serovar Typhimurium infected in mouse J774A1 cells assessed as reduction in bacterial growth after 24 hrs. As to conditions: J774.A1. The format is functional, organism-based. An outline of the steps:
as §1

Series [19] relates to Salmonella typhimurium. As to the kind of experiment: Antibacterial activity against 1 MOI Salmonella enterica subsp. enterica serovar Typhimurium infected in mouse peritoneal macrophages assessed as reduction in bacterial growth at 100 uM after 24 hrs. Type of series: functional. The arrangement: scale not given: the % may be the effect or the level left. Summed up: as §1

For series [20], the system named is J774.A1. Briefly: Drug uptake in mouse J774A.1 cells assessed as total peptide concentration at 50 uM after 24 hrs at 4 degC by HPLC analysis. The note with it: J774A.1, 24 h.
For series [21], the system named is J774.A1. As to the kind of experiment: Drug uptake in mouse J774A.1 cells assessed as total peptide concentration at 150 uM after 24 hrs at 4 degC by HPLC analysis. The note with it: J774A.1, 24 h.
Series [22] deals with J774.A1. As to the kind of experiment: Drug uptake in mouse J774A.1 cells assessed as dimer to monomer peptide ratio at 50 uM after 24 hrs at 4 degC by HPLC analysis. As to conditions: J774A.1, 24 h.

SMILES strings stand for the structures.

For the molecule `N=C(N)NCCC[C@@H](NC(=O)[C@@H](CS)NC(=O)[C@@H](Cc1ccc(O)cc1)NC(=O)[C@@H](Cc1c[nH]c2ccccc12)NC(=O)[C@@H](CCCNC(=N)N)NC(=O)[C@H](N)Cc1c[nH]c2ccccc12)C(=O)O`, the Activity in the series with Salmonella typhimurium [1] is on record as 72.3%; with Salmonella typhimurium [2], 8.5%; in the series on Salmonella typhimurium [3] it was 1.9%; in the series on J774.A1 [4], “Non-toxic”; in series [5] it was “Non-toxic”; in the series with J774.A1 [6], 4.3%. The Activity result was “Dose-dependent effect” in the series on Salmonella typhimurium [18] and 45% with Salmonella typhimurium [19]. For the same molecule, the viability at 100 µM in [7] is 94.4%. For the same molecule, the Drug uptake in the series with J774.A1 [8] is recorded as 8 mM; in series [10], 24.8 mM; in [11], 7.4 mM; in series [12] it was 2.5 mM; in the series with J774.A1 [14] it was “Active”; in the series with J774.A1 [15], 28.9 mM. Also, the Drug uptake in the series with J774.A1 [20] is listed as 10.1 mM; in the series with J774.A1 [21], 47.7 mM. The Ratio in series [9] was found to be 0.9; in the series with J774.A1 [13], 1.7; in the series with J774.A1 [16], 11; in the series with J774.A1 [17], 2.3; with J774.A1 [22], 7.4.
